Experimental data taken from ChEMBL document CHEMBL4043184, “The design and synthesis of a novel compound of berberine and baicalein that inhibits the efficacy of lipid accumulation in 3T3-L1 adipocytes” (Bioorg Med Chem, 2017).
The source made the active and inactive calls. The calls are words filed in the database; no cut-off is given here.

Assays:
3T3-L1 [1] = assay: Cytotoxicity against mouse 3T3L1 cells assessed as reduction in cell viability incubated for 48 hrs by CCK8 assay; type: cell-based; conditions: for IC50: Mus musculus, 3T3-L1, 48 h; for Activity: mouse, 3t3-l1, 48 h
Method in brief: (§1)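 3T3-L1 preadipocytes (maintained in DMEM/10% calf serum, 37 °C, 5% CO2) seeded 5×10^3 cells/well in 96-well plates, grown 24 h, then exposed to 1.25–80 µM for 48 h; controls 0.1% DMSO. CCK8 added for 2 h at 37 °C, absorbance at 450 nm. IC50 by logit method; n = 6 plates, ≥3 experiments.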

3T3-L1 [2] = assay: Suppression of lipogenesis associated gene expression in mouse 3T3L1 cells assessed as reduction in Acc mRNA expression at 2.5 and 5 uM incubated for 48 hrs by qPCR method; type: functional, cell-based
Method in brief: (§2)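 Mature 3T3-L1 adipocytes (confluent cells induced 3 days with 0.5 mmol/L IBMX, 1.0 µmol/L DEX, 10 mg/L insulin, then insulin 2 days, used ~day 10) treated 0, 2.5 or 5 µM for 48 h. Total RNA extracted, qPCR, normalized to β-actin; DMSO 0.1% controls; mean ± SD, three independent experiments.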

3T3-L1 [3] = assay: Induction of Atgl mRNA expression in mouse 3T3L1 cells at 2.5 and 5 uM incubated for 48 hrs by qPCR method; type: functional, cell-based; method in brief: as §2
3T3-L1 [4] = assay: Cytotoxicity against mouse 3T3L1 cells assessed as reduction in cell viability at <5 uM incubated for 48 hrs by CCK8 assay; type: cell-based; conditions: 3t3-l1, 48 h; method in brief: as §1
3T3-L1 [5] = assay: Effect on Hsl mRNA expression in mouse 3T3L1 cells at 2.5 and 5 uM incubated for 48 hrs by qPCR method; type: functional, cell-based; method in brief: as §2
3T3-L1 [6] = assay: Suppression of lipogenesis associated gene expression in mouse 3T3L1 cells assessed as reduction in Fasn mRNA expression at 5 uM incubated for 48 hrs by qPCR method; type: functional, cell-based; method in brief: as §2
3T3-L1 [7] = assay: Inhibition of triglyceride content in mouse 3T3L1 cells at 2.5 uM incubated for 48 hrs by triglyceride GPO-POD assay; type: functional; conditions: 3T3-L1, 48 h
Method in brief: (§3)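 Differentiated 3T3-L1 adipocytes treated 0, 2.5 or 5 µM for 48 h; lysates heated 70 °C for 10 min, centrifuged, supernatant mixed with GPO-POD working reagent 10 min at 37 °C, absorbance at 550 nm. TG normalized to BCA protein; 0.1% DMSO controls; mean ± SD of ≥3 experiments.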

3T3-L1 [8] = assay: Induction of AMPK mRNA expression in mouse 3T3L1 cells at 5 uM incubated for 48 hrs by qPCR method; type: functional, cell-based; method in brief: as §2
3T3-L1 [9] = assay: Suppression of lipogenesis associated gene expression in mouse 3T3L1 cells assessed as reduction in Srebp-1c mRNA expression incubated for 48 hrs by qPCR method; type: functional, cell-based; method in brief: as §2
3T3-L1 [10] = assay: Inhibition of triglyceride content in mouse 3T3L1 cells at 5 uM incubated for 48 hrs by triglyceride GPO-POD assay; type: functional; conditions: 3T3-L1, 48 h; method in brief: as §3
3T3-L1 [11] = assay: Inhibition of lipid accumulation in mouse 3T3L1 cells at 2.5 to 5 uM incubated for 48 hrs by Oil Red O staining based spectrophotometry; type: functional, cell-based
Method in brief: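 Mature 3T3-L1 adipocytes (IBMX/DEX/insulin-differentiated, day 10) after 48 h treatment fixed in 10% buffered formalin 30 min, stained with diluted Oil Red O 1 h at room temperature, washed with 60% isopropanol, dye eluted with isopropanol, absorbance read at 510 nm; expressed as percent intracellular lipid.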

3T3-L1 [12] = assay: Suppression of lipogenesis associated gene expression in mouse 3T3L1 cells assessed as reduction in Scd1 mRNA expression at 2.5 and 5 uM incubated for 48 hrs by qPCR method; type: functional, cell-based; method in brief: as §2
3T3-L1 [13] = assay: Cytotoxicity against mouse 3T3L1 cells assessed as reduction in cell viability at >10 uM incubated for 48 hrs by CCK8 assay; type: cell-based; conditions: 3t3-l1, 48 h; method in brief: as §1
3T3-L1 [14] = assay: Cytotoxicity against mouse 3T3L1 cells assessed as reduction in cell viability at 1.25 to 5 uM incubated for 48 hrs by CCK8 assay; type: cell-based; conditions: 3t3-l1, 48 h; method in brief: as §1
3T3-L1 [15] = assay: Cytotoxicity against mouse 3T3L1 cells assessed as reduction in cell viability at […] incubated for 48 hrs by CCK8 assay; type: cell-based; conditions: 3t3-l1, 48 h
3T3-L1 [16] = assay: Reduction in Hsl mRNA expression in mouse 3T3L1 cells at 2.5 uM incubated for 48 hrs by qPCR method; type: functional, cell-based; method in brief: as §2
3T3-L1 [17] = assay: Cytotoxicity against mouse 3T3L1 cells assessed as reduction in cell viability at 20 uM incubated for 48 hrs by CCK8 assay; type: cell-based; conditions: 3t3-l1, 48 h; method in brief: as §1

Row | Structure (SMILES) | IC50 (3T3-L1 [1]) [µM] | Activity (3T3-L1 [1]) | inhibition (3T3-L1 [2]) | Activity (3T3-L1 [3]) | Activity (3T3-L1 [4]) | Activity (3T3-L1 [5]) | inhibition (3T3-L1 [6]) | inhibition at 2.5 µM (3T3-L1 [7]) [%] | Activity (3T3-L1 [8]) | inhibition (3T3-L1 [9]) | inhibition at 5 µM (3T3-L1 [10]) [%] | inhibition (3T3-L1 [11]) | inhibition (3T3-L1 [12]) | Activity (3T3-L1 [13]) | Activity (3T3-L1 [14]) | Activity (3T3-L1 [15]) | Activity (3T3-L1 [16]) | Activity (3T3-L1 [17]) [%]
1 | COc1ccc2cc3[n+](cc2c1OCCCCCCOc1c(O)cc2oc(-c4ccccc4)cc(=O)c2c1O)CCc1cc2c(cc1-3)OCO2 | 9.42 | Dose-dependent effect | Active | Active | Non-Toxic | inactive | Active | 27.3 | Active | Dose-dependent effect | 37.4 | Active | Active | – | – | – | – | –
2 | O=c1cc(-c2ccccc2)oc2cc(O)c(O)c(O)c12 [BAICALEIN] | 29.8 | Dose-dependent effect | – | Active | – | – | Active | – | Active | Dose-dependent effect | – | – | Active | Toxic | Non-Toxic | Non-Toxic | Active | –
3 | COc1ccc2cc3[n+](cc2c1OC)CCc1cc2c(cc1-3)OCO2 [BERBERINE] | 21.8 | Dose-dependent effect | – | Active | – | – | Active | – | – | Dose-dependent effect | – | – | Active | – | – | – | Active | 45
